Reference: ChEMBL document CHEMBL1153034, “Antileishmaniasis activity of flavonoids from Consolida oliveriana” (J Nat Prod, 2009)
Active and inactive are the calls of the source. No cut-off for these calls is given here.

Columns and labels:
J774.2 = experiment: Cytotoxicity against BALB/c mouse J774.2 cells after 72 hrs by trypan blue assay; assay type: cell-based
Outline: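 J774.2 macrophages in MEM with 10% inactivated FBS, pH 7.2, seeded at 10⁵ cells/mL, 2 days at 37 °C in 5% CO₂. Fresh medium with compound at 100, 50, 25, 10 and 1 µM, 72 h. Dead cells counted by trypan blue (0.1% in phosphate buffer); viability relative to control. IC50 by linear regression of K_c values.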

Leishmania peruviana [1] = experiment: Antileishmanial activity against extracellular Leishmania peruviana promastigotes after 72 hrs; assay type: functional, organism-based
Outline: (§1)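 Promastigotes grown in MTL medium plus 10% inactivated FBS, air atmosphere, 28 °C. Compounds at 100, 50, 25, 10 and 1 µM, DMSO 0.1%. Parasites counted in a Neubauer hemocytometer at 24, 48 and 72 h. Average of three separate determinations.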

Leishmania braziliensis [2] = experiment: Antileishmanial activity against extracellular Leishmania braziliensis promastigotes after 72 hrs; assay type: functional, organism-based; outline: as §1
Leishmania peruviana [3] = experiment: Antileishmanial activity against Leishmania peruviana infected in BALB/c mouse J774.2 cells assessed as decrease in parasite infection rate measured on day 10 relative to control; assay type: functional; parameters: scale not given: the % may be the effect or the level left
Leishmania peruviana [4] = experiment: Antileishmanial activity against Leishmania peruviana in BALB/c mouse J774.2 cells assessed as reduction of morphological conversion to parasite amastigote number per cell measured on day 10 by Giemsa staining relative to control; assay type: functional; parameters: scale not given: the % may be the effect or the level left
Leishmania peruviana [5] = experiment: Inhibition of acetate catabolite excretion in Leishmania peruviana promastigotes at IC25 after 96 hrs by NMR spectroscopy; assay type: functional
Outline: (§2)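 Promastigotes of L. (V.) peruviana or L. (V.) braziliensis in MTL medium (initial 5 × 10⁵ cells/mL) received drug at IC25; controls were untreated. After 96 h at 28 °C, cells were spun down at 1500 rpm for 10 min. Excreted end metabolites in the cell-free medium were identified by ¹H NMR and compared with fresh medium and untreated cultures.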

Leishmania peruviana [6] = experiment: Inhibition of succinate catabolite excretion in Leishmania peruviana promastigotes at IC25 after 96 hrs by NMR spectroscopy; assay type: functional; outline: as §2
Leishmania peruviana [7] = experiment: Antileishmanial activity against Leishmania peruviana assessed as induction of death of parasite with distortion of parasite body at IC25 after 96 hrs by transmission electron microscopy; assay type: functional, organism-based
Outline: (§3)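 L. (V.) peruviana MHOM/PE/1984/LC26 or L. (V.) braziliensis MHOM/BR/1975/M2904 promastigotes at 5 × 10⁶ cells/mL in MTL medium plus 10% inactivated FBS, in air at 28 °C, with drug at IC25 for 96 h. Pellets were PBS-washed, fixed 2 h at 4 °C in 2% (v/v) p-formaldehyde-glutaraldehyde in 0.05 M cacodylate (pH 7.4), and examined by TEM against untreated parasites.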

[8] = Ratio of compound IC50 to pentostam IC50 for BALB/c mouse J774.2 cells; assay type: ADME, cell-based; settings: read-out: Ratio IC50
[9] = Ratio of compound IC50 to glucatim IC50 for BALB/c mouse J774.2 cells; assay type: ADME, cell-based; settings: read-out: Ratio IC50
Leishmania braziliensis [10] = experiment: Antileishmanial activity against intracellular Leishmania braziliensis amastigotes after 72 hrs by Giemsa staining; assay type: functional, organism-based
Leishmania peruviana [11] = experiment: Increase in L-alanine catabolite excretion in Leishmania peruviana promastigotes at IC25 after 96 hrs by NMR spectroscopy; assay type: functional, organism-based; outline: as §2
Leishmania peruviana [12] = experiment: Effect on pyruvate catabolite excretion in Leishmania peruviana promastigotes at IC25 after 96 hrs by NMR spectroscopy; assay type: functional, organism-based; outline: as §2
Leishmania peruviana [13] = experiment: Effect on glycerol catabolite excretion in Leishmania peruviana promastigotes at IC25 after 96 hrs by NMR spectroscopy; assay type: functional, organism-based; outline: as §2
Leishmania peruviana [14] = experiment: Antileishmanial activity against Leishmania peruviana assessed as disruption of parasite cytoplasm at IC25 after 96 hrs by transmission electron microscopy; assay type: functional, organism-based; outline: as §3
Leishmania peruviana [15] = experiment: Antileishmanial activity against Leishmania peruviana assessed as abundance of morphologically altered glycosomes at IC25 after 96 hrs by transmission electron microscopy; assay type: functional, organism-based
Leishmania peruviana [16] = experiment: Antileishmanial activity against intracellular Leishmania peruviana amastigotes after 10 days by Giemsa staining
[17] = Mus musculus, BALB/c, J774.2, 72 h

**Q.** What does the source list for O=c1c(O[C@@H]2O[C@H](CO)[C@H](O)[C@H](O)[C@H]2O)c(-c2ccc(O)cc2)oc2cc(O)cc(O)c12 [TRIFOLIN]?
**A.** IC50 (J774.2; [17]): 161 µM; IC50 (Leishmania peruviana [1]; Leishmania peruviana, 72 h): 53.3 µM; IC50 (Leishmania braziliensis [2]; Leishmania braziliensis, 72 h): 52.5 µM

**Q.** With O=c1c(O)c(-c2ccc(O)cc2)oc2cc(O)cc(O)c12 [KAEMPFEROL] as the molecule, how does the IC50 (J774.2; [17]) read?
**A.** The IC50 was 53.7 µM.

**Q.** What about the IC50 (Leishmania peruviana [1]; Leishmania peruviana, 72 h) of the same molecule?
**A.** Its IC50 is 71.3 µM.

**Q.** And the IC50 (Leishmania braziliensis [2]; Leishmania braziliensis, 72 h)?
**A.** Its IC50 is 53.6 µM.

**Q.** For CC(=O)Oc1cc(OC(C)=O)c2c(=O)c(OC(C)=O)c(-c3ccc(OC(C)=O)c(OC(C)=O)c3)oc2c1, which IC50 (J774.2; [17]) is on record?
**A.** The IC50 was 109 µM.

**Q.** What about the Activity (Leishmania peruviana [3]) of the same molecule?
**A.** The Activity was 40%.

**Q.** And the Activity (Leishmania peruviana [4])?
**A.** The Activity was 72%.

**Q.** What about the “inhibition (INH)” value (Leishmania peruviana [5]) of the same molecule?
**A.** Its value is 30%.

**Q.** And the “inhibition (INH)” value (Leishmania peruviana [6])?
**A.** Its value is 30%.

**Q.** What about the Activity (Leishmania peruviana [7]) of the same molecule?
**A.** Its Activity is “Active”.

**Q.** And the selectivity ratio [8]?
**A.** Its selectivity ratio is 10.

**Q.** What about the selectivity ratio [9] of the same molecule?
**A.** The selectivity ratio was 10.

**Q.** And the Activity (Leishmania braziliensis [10])?
**A.** Its Activity is “Active”.

**Q.** What about the Activity (Leishmania peruviana [11]) of the same molecule?
**A.** Its Activity is “Active”.

**Q.** And the Activity (Leishmania peruviana [12])?
**A.** The Activity was “Active”.

**Q.** What about the Activity (Leishmania peruviana [13]) of the same molecule?
**A.** The Activity was “Active”.

**Q.** What about the Activity (Leishmania peruviana [14]) of the same molecule?
**A.** The Activity was “Active”.

**Q.** And the Activity (Leishmania peruviana [15])?
**A.** The Activity was “Active”.

**Q.** And the IC50 (Leishmania peruviana [1]; Leishmania peruviana, 72 h)?
**A.** Its IC50 is 11.2 µM.

**Q.** What about the IC50 (Leishmania braziliensis [2]; Leishmania braziliensis, 72 h) of the same molecule?
**A.** Its IC50 is 46.8 µM.

**Q.** What about the Activity (Leishmania peruviana [16]) of the same molecule?
**A.** The Activity was “Active”.

**Q.** Which IC50 (J774.2; [17]) does the source give for CC(=O)OC[C@H]1O[C@@H](Oc2c(-c3ccc(O)c(O)c3)oc3cc(O)cc(O)c3c2=O)[C@H](O)[C@@H](O)[C@H]1O here?
**A.** Its IC50 is 61.3 µM.

**Q.** What about the IC50 (Leishmania peruviana [1]; Leishmania peruviana, 72 h) of the same molecule?
**A.** Its IC50 is 87 µM.

**Q.** What about the IC50 (Leishmania braziliensis [2]; Leishmania braziliensis, 72 h) of the same molecule?
**A.** The IC50 was 51.6 µM.

**Q.** What does the source list for O=c1c(O)c(-c2ccc(O)c(O)c2)oc2cc(O)cc(O)c12 [QUERCETIN]?
**A.** IC50 (J774.2; [17]): 125 µM; IC50 (Leishmania peruviana [1]; Leishmania peruviana, 72 h): 60 µM; IC50 (Leishmania braziliensis [2]; Leishmania braziliensis, 72 h): 30.5 µM

**Q.** For MEGLUMINE ANTIMONATE, which IC50 (J774.2; j774.2) is on record?
**A.** The IC50 was 15.2 µM.

**Q.** What about the IC50 (Leishmania peruviana [1]) of the same molecule?
**A.** Its IC50 is 15.3 µM.

**Q.** What about the IC50 (Leishmania braziliensis [2]) of the same molecule?
**A.** Its IC50 is 25.6 µM.
